From ChEMBL document CHEMBL1255446, “Combinations of mutations in the connection domain of human immunodeficiency virus type 1 reverse transcriptase: assessing the impact on nucleoside and nonnucleoside reverse transcriptase inhibitor resistance” (2010)

Tests used:
Type in all cases: functional
[1] = system: Human immunodeficiency virus 1; test: Antiviral activity against HIV1 with RT connection domain K103N mutant transfected in HEK293 cells assessed as inhibition of viral replication relative to HIV1 NL4-3
Summary of the method: (§1)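 Single-replication-cycle (PhenoSense) assay. Site-directed mutant RT pseudoviruses were made by cotransfecting 293 cells with RTV plasmid plus an amphotropic MLV Env plasmid, harvested at 48 h, and used to infect fresh 293 cells. Serial drug dilutions were added before infection. Luciferase was read ~72 h post-infection, % inhibition was computed, and EC50 was taken from the curves. Values are fold change versus NL4-3 reference run in the same experiment.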

[2] = system: Human immunodeficiency virus 1; test: Antiviral activity against HIV1 with RT connection domain T369I/N348I mutant transfected in HEK293 cells assessed as inhibition of viral replication relative to HIV1 NL4-3; summary of the method: as §1
[3] = system: Human immunodeficiency virus 1; test: Antiviral activity against HIV1 with RT connection domain Y181C/T369I mutant transfected in HEK293 cells assessed as inhibition of viral replication relative to HIV1 NL4-3; summary of the method: as §1
[4] = system: Human immunodeficiency virus 1; test: Antiviral activity against HIV1 with RT connection domain L100I/N348I mutant transfected in HEK293 cells assessed as inhibition of viral replication relative to HIV1 NL4-3; summary of the method: as §1
[5] = system: Human immunodeficiency virus 1; test: Antiviral activity against HIV1 with RT connection domain K103N/N348I mutant transfected in HEK293 cells assessed as inhibition of viral replication relative to HIV1 NL4-3; summary of the method: as §1
[6] = system: Human immunodeficiency virus 1; test: Antiviral activity against HIV1 with RT connection domain Y181C/N348I mutant transfected in HEK293 cells assessed as inhibition of viral replication relative to HIV1 NL4-3; summary of the method: as §1
[7] = system: Human immunodeficiency virus 1; test: Antiviral activity against HIV1 with RT connection domain N348I mutant transfected in HEK293 cells assessed as inhibition of viral replication relative to HIV1 NL4-3; summary of the method: as §1
[8] = system: Human immunodeficiency virus 1; test: Antiviral activity against HIV1 with RT connection domain Y181C mutant transfected in HEK293 cells assessed as inhibition of viral replication relative to HIV1 NL4-3; summary of the method: as §1
[9] = system: Human immunodeficiency virus 1; test: Antiviral activity against HIV1 with RT connection domain K103N/T369I mutant transfected in HEK293 cells assessed as inhibition of viral replication relative to HIV1 NL4-3; summary of the method: as §1
[10] = system: Human immunodeficiency virus 1; test: Antiviral activity against HIV1 with RT connection domain K103N/T369I/N348I mutant transfected in HEK293 cells assessed as inhibition of viral replication relative to HIV1 NL4-3; summary of the method: as §1
[11] = system: Human immunodeficiency virus 1; test: Antiviral activity against HIV1 with RT connection domain G190A mutant transfected in HEK293 cells assessed as inhibition of viral replication relative to HIV1 NL4-3; summary of the method: as §1
[12] = system: Human immunodeficiency virus 1; test: Antiviral activity against HIV1 with RT connection domain G190A/T369I mutant transfected in HEK293 cells assessed as inhibition of viral replication relative to HIV1 NL4-3; summary of the method: as §1
[13] = system: Human immunodeficiency virus 1; test: Antiviral activity against HIV1 with RT connection domain G190A/N348Ib mutant transfected in HEK293 cells assessed as inhibition of viral replication relative to HIV1 NL4-3; summary of the method: as §1
[14] = system: Human immunodeficiency virus 1; test: Antiviral activity against HIV1 with RT connection domain G190S mutant transfected in HEK293 cells assessed as inhibition of viral replication relative to HIV1 NL4-3; summary of the method: as §1
[15] = system: Human immunodeficiency virus 1; test: Antiviral activity against HIV1 with RT connection domain G190S/T369I/N348I mutant transfected in HEK293 cells assessed as inhibition of viral replication relative to HIV1 NL4-3; summary of the method: as §1
[16] = system: Human immunodeficiency virus 1; test: Antiviral activity against HIV1 with RT connection domain G190S/T369I mutant transfected in HEK293 cells assessed as inhibition of viral replication relative to HIV1 NL4-3; summary of the method: as §1
[17] = system: Human immunodeficiency virus 1; test: Antiviral activity against HIV1 with RT connection domain G190A/T369I/N348I mutant transfected in HEK293 cells assessed as inhibition of viral replication relative to HIV1 NL4-3; summary of the method: as §1
[18] = system: Human immunodeficiency virus 1; test: Antiviral activity against HIV1 with RT connection domain L100I/T369I mutant transfected in HEK293 cells assessed as inhibition of viral replication relative to HIV1 NL4-3; summary of the method: as §1
[19] = system: Human immunodeficiency virus 1; test: Antiviral activity against HIV1 with RT connection domain Y181C/T369I/N348I mutant transfected in HEK293 cells assessed as inhibition of viral replication relative to HIV1 NL4-3; summary of the method: as §1
[20] = system: Human immunodeficiency virus 1; test: Antiviral activity against HIV1 with RT connection domain T369V mutant transfected in HEK293 cells assessed as inhibition of viral replication relative to HIV1 NL4-3; summary of the method: as §1
[21] = system: Human immunodeficiency virus 1; test: Antiviral activity against HIV1 with RT connection domain G190S/N348I mutant transfected in HEK293 cells assessed as inhibition of viral replication relative to HIV1 NL4-3; summary of the method: as §1
[22] = system: Human immunodeficiency virus 1; test: Antiviral activity against HIV1 with RT connection domain L100I/T369I/N348I mutant transfected in HEK293 cells assessed as inhibition of viral replication relative to HIV1 NL4-3; summary of the method: as §1
[23] = system: Human immunodeficiency virus 1; test: Antiviral activity against HIV1 with RT connection domain T369I mutant transfected in HEK293 cells assessed as inhibition of viral replication relative to HIV1 NL4-3; summary of the method: as §1
[24] = system: Human immunodeficiency virus 1; test: Antiviral activity against HIV1 with RT connection domain L100I mutant transfected in HEK293 cells assessed as inhibition of viral replication relative to HIV1 NL4-3; summary of the method: as §1

Compound: Cc1ccnc2c1NC(=O)c1cccnc1N2C1CC1 [NEVIRAPINE]
- fold change (FC) [1]: 81
- fold change (FC) [2]: 58.6
- fold change (FC) [3]: >400
- fold change (FC) [4]: 5.3
- fold change (FC) [5]: >400
- fold change (FC) [6]: >400
- fold change (FC) [7]: 4.1
- fold change (FC) [8]: 317
- fold change (FC) [9]: >400
- fold change (FC) [10]: >400
- fold change (FC) [11]: 127.7
- fold change (FC) [12]: >400
- fold change (FC) [13]: >400
- fold change (FC) [14]: 145
- fold change (FC) [15]: >400
- fold change (FC) [16]: >400
- fold change (FC) [17]: >400
- fold change (FC) [18]: 4.8
- fold change (FC) [19]: >400
- fold change (FC) [20]: 9.2
- fold change (FC) [21]: >400
- fold change (FC) [22]: 56.3
- fold change (FC) [23]: 8.4
- fold change (FC) [24]: 2.1

Compound: CC(C)Nc1cccnc1N1CCN(C(=O)c2cc3cc(NS(C)(=O)=O)ccc3[nH]2)CC1 [DELAVIRDINE]
- fold change (FC) [1]: 75.7
- fold change (FC) [2]: 29.8
- fold change (FC) [3]: >250
- fold change (FC) [4]: 90.7
- fold change (FC) [5]: >250
- fold change (FC) [6]: >250
- fold change (FC) [7]: 3.4
- fold change (FC) [8]: 44.7
- fold change (FC) [9]: >250
- fold change (FC) [10]: >250
- fold change (FC) [11]: 0.3
- fold change (FC) [12]: 1.2
- fold change (FC) [13]: 1.1
- fold change (FC) [14]: 0.3
- fold change (FC) [15]: 6.9
- fold change (FC) [16]: 0.6
- fold change (FC) [17]: 5.9
- fold change (FC) [18]: 49.7
- fold change (FC) [19]: >250
- fold change (FC) [20]: 5.5
- fold change (FC) [21]: 0.9
- fold change (FC) [22]: >250
- fold change (FC) [23]: 5.2
- fold change (FC) [24]: 34

Compound: O=C1Nc2ccc(Cl)cc2[C@@](C#CC2CC2)(C(F)(F)F)O1 [EFAVIRENZ]
- fold change (FC) [1]: 21.3
- fold change (FC) [2]: 8.1
- fold change (FC) [3]: 4
- fold change (FC) [4]: 16
- fold change (FC) [5]: 115
- fold change (FC) [6]: 3.2
- fold change (FC) [7]: 1.9
- fold change (FC) [8]: 1.7
- fold change (FC) [9]: 164.1
- fold change (FC) [10]: >700
- fold change (FC) [11]: 5.2
- fold change (FC) [12]: 33.7
- fold change (FC) [13]: 26
- fold change (FC) [14]: 63
- fold change (FC) [15]: >700
- fold change (FC) [16]: >700
- fold change (FC) [17]: >700
- fold change (FC) [18]: 13.6
- fold change (FC) [19]: 17
- fold change (FC) [20]: 3.1
- fold change (FC) [21]: >700
- fold change (FC) [22]: 137.7
- fold change (FC) [23]: 2.4
- fold change (FC) [24]: 9

Compound: Cc1cn([C@H]2C[C@H](N=[N+]=[N-])[C@@H](CO)O2)c(=O)[nH]c1=O [ZIDOVUDINE]
- fold change (FC) [1]: 1.1
- fold change (FC) [2]: 5.4
- fold change (FC) [3]: 0.9
- fold change (FC) [4]: 0.3
- fold change (FC) [5]: 2.6
- fold change (FC) [6]: 0.7
- fold change (FC) [7]: 2.4
- fold change (FC) [8]: 0.3
- fold change (FC) [9]: 2.3
- fold change (FC) [10]: 7.9
- fold change (FC) [11]: 1.1
- fold change (FC) [12]: 1.7
- fold change (FC) [13]: 2
- fold change (FC) [14]: 0.8
- fold change (FC) [15]: 5.8
- fold change (FC) [16]: 0.7
- fold change (FC) [17]: 4.2
- fold change (FC) [18]: 0.2
- fold change (FC) [19]: 2.2
- fold change (FC) [20]: 2.1
- fold change (FC) [21]: 1.7
- fold change (FC) [22]: 0.5
- fold change (FC) [23]: 2.7
- fold change (FC) [24]: 0.1
